Columns and labels:
[1] = system: Mus musculus; assay: Effect on neutral lipids from CF1 male mice after 16 days at a dose of 10 (mg/kg/day); format: functional
Method in brief: (§1)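 Dosing was ip in CF₁ male mice (~25 g) for 16 days, with compound suspended in 1% carboxymethylcellulose. Liver was then taken and homogenised to 10% in 0.25 M sucrose with 0.001 M EDTA. Lipid was extracted from a 2 mL aliquot by the Folch and Bligh–Dyer methods and total mg of lipid was weighed. Cholesterol (Liebermann–Burchard), triglycerides (kit), neutral lipids and phospholipids were then measured; N = 6; reported as % of vehicle control.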

[2] = organism: Mus musculus; assay: In vitro effect on CF1 male mouse on Mitochondrial citrate exchange; format: functional
Method in brief: (§2)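 In vitro test on 10% CF₁ male mouse liver homogenate (0.25 M sucrose, 0.001 M EDTA) with 2.5 μmol test drug. Assays: acetyl-CoA synthetase and citrate lyase as hydroxamate at 540 nm, 30 min, 37 °C; citrate exchange from [¹⁴C]citrate-loaded mitochondria after 10 min with drug; side-chain oxidation by ¹⁴CO₂ from [26-¹⁴C]cholesterol, 18 h, 37 °C; acetyl-CoA carboxylase by [¹⁴C]bicarbonate fixation after 30 min polymerization then 30 min at 37 °C.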

[3] = system: Mus musculus; assay: In vitro effect on CF1 male mouse on acyltransferase after 16 days at a dose of 20 (mg/kg)/day; format: functional
Method in brief: (§3)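 In vivo enzyme study. CF₁ male mice were dosed ip for 16 days in 1% CMC, and liver was homogenised to 10% in 0.25 M sucrose with 0.001 M EDTA. Enzymes assayed: acetyl-CoA synthetase as hydroxamate at 540 nm after 30 min at 37 °C; HMG CoA reductase with [1-¹⁴C]acetate in 9000g supernatant for 60 min at 37 °C; fatty acid synthetase with [2-¹⁴C]malonyl-CoA; acyltransferase with [³H]glycerol 3-phosphate and microsomes for 10 min; phosphatidate phosphohydrolase as released phosphate at 820 nm after 30 min. N = 6; reported as % control.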

[4] = system: Mus musculus; assay: In vitro effect on CF1 male mouse on acyltransferase after 16 days at a dose of 60 (mg/kg)/day; format: functional; method in brief: as §3
[5] = system: Mus musculus; assay: Effect on neutral lipids from CF1 male mice after 16 days at a dose of 40 (mg/kg/day); format: functional; method in brief: as §1
[6] = system: Mus musculus; assay: Effect on neutral lipids from CF1 male mice after 16 days at a dose of 60 (mg/kg/day); format: functional; method in brief: as §1
[7] = system: Mus musculus; assay: Effect on triglycerides from CF1 male mice after 16 days at a dose of 40 (mg/kg/day); format: functional; method in brief: as §1
[8] = system: Mus musculus; assay: Effect on triglycerides from CF1 male mice after 16 days at a dose of 60 (mg/kg/day); format: functional; method in brief: as §1
[9] = system: Mus musculus; assay: Effect on Serum cholesterol levels on CF1 male mice at a dose of 12.5 (mg/kg)/day after 16 days; format: functional
Method in brief: (§4)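 CF1 male mice (~25 g), drug suspended in 1% carboxymethylcellulose in water, given ip daily for 16 days; n = 6; vehicle control. Tail-vein blood on days 9 and 16, serum cholesterol by modified Liebermann–Burchard reaction; day-14 serum triglyceride by commercial kit; expressed as % control.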

[10] = system: Mus musculus; assay: Effect on Serum cholesterol levels on CF1 male mice at a dose of 20 (mg/kg)/day after 16 days; format: functional; method in brief: as §4
[11] = system: Mus musculus; assay: Effect on Serum cholesterol levels on CF1 male mice at a dose of 25 (mg/kg)/day after 9 days; format: functional; method in brief: as §4
[12] = system: Mus musculus; assay: Effect on Serum cholesterol levels on CF1 male mice at a dose of 50 (mg/kg)/day after 16 days; format: functional; method in brief: as §4
[13] = system: Mus musculus; assay: Effect on Serum cholesterol levels on CF1 male mice at a dose of 50 (mg/kg)/day after 9 days; format: functional; method in brief: as §4
[14] = system: Mus musculus; assay: Effect on Serum triglceride levels on CF1 male mice at a dose of 12.5 (mg/kg)/day after 14 days; format: functional; method in brief: as §4
[15] = system: Mus musculus; assay: Effect on Serum triglceride levels on CF1 male mice at a dose of 20 (mg/kg)/day after 14 days; format: functional; method in brief: as §4
[16] = system: Mus musculus; assay: Effect on Serum triglceride levels on CF1 male mice at a dose of 25 (mg/kg)/day after 14 days; format: functional; method in brief: as §4
[17] = organism: Mus musculus; assay: Effect on Serum triglceride levels on Hyperlipidemic induced mice After 2-week diet; format: functional
Method in brief: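 Mice fed atherogenic diet for 2 weeks to raise serum lipids, then given drug at 20 (mg/kg)/day ip for a further 2 weeks; serum cholesterol and triglyceride measured after the diet and after 14 days dosing; n = 6; compared with 1% CMC and diet-only controls; % control.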

[18] = system: Mus musculus; assay: Effect on Serum triglyceride levels on CF1 male mice at a dose of 20 (mg/kg)/day after 14 days; format: functional; method in brief: as §4
[19] = organism: Mus musculus; assay: In vitro effect on CF1 male mouse on Cholesterol side- chain oxidation; format: functional; method in brief: as §2
[20] = system: Mus musculus; assay: In vitro effect on CF1 male mouse on Fatty acid synthetase after 16 days at a dose of 10 (mg/kg)/day; format: functional; method in brief: as §3
[21] = system: Mus musculus; assay: In vitro effect on CF1 male mouse on Fatty acid synthetase after 16 days at a dose of 40 (mg/kg)/day; format: functional; method in brief: as §3
[22] = system: Mus musculus; assay: In vitro effect on CF1 male mouse on Fatty acid synthetase after 16 days at a dose of 60 (mg/kg)/day; format: functional; method in brief: as §3
[23] = system: Mus musculus; assay: In vitro effect on CF1 male mouse on Ac-CoA synthetase after 16 days at a dose of 10 (mg/kg)/day; format: functional; conditions: in the assay text read “In vivo” for “In vitro”; method in brief: as §3
[24] = system: Rattus norvegicus; assay: Effect on low density neutral lipids Holtzman rats after 14 days administration; format: functional
Method in brief: (§5)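 Holtzman male rats (~400 g) given drug at 20 (mg/kg)/day for 14 days; on day 14 blood taken from the abdominal aorta and serum separated by centrifugation at 3500 rpm; lipid and protein content of the lipoprotein fractions measured.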

[25] = system: Rattus norvegicus; assay: Effect on neutral lipids Holtzman rats after 14 days administration; format: functional
[26] = system: Rattus norvegicus; assay: Effect on very low density neutral lipids Holtzman rats after 14 days administration; format: functional
Method in brief: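 Holtzman male rats (~400 g) received drug at 20 (mg/kg)/day for 14 days. On day 14, blood was collected from the abdominal aorta and serum was separated by centrifugation at 3500 rpm. Lipid content of the lipoprotein fractions was then determined.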

[27] = system: Rattus norvegicus; assay: Effect on Chylomicrons of Triglycerides Holtzman rats after 14 days administration; format: functional; method in brief: as §5
[28] = system: Rattus norvegicus; assay: Effect on Serum cholesterol levels on Holtzman rats at a dose of 10 (mg/kg)/day after 16 days; format: functional
Method in brief: (§6)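 Holtzman male rats (~200 g) dosed orally by intubation needle daily for 16 days, drug suspended in 1% carboxymethylcellulose; n = 6; vehicle control. Tail-vein serum cholesterol on days 9 and 16 by modified Liebermann–Burchard reaction; day-14 serum triglyceride by commercial kit; % control.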

[29] = system: Rattus norvegicus; assay: Effect on Serum cholesterol levels on Holtzman rats at a dose of 10 (mg/kg)/day after 9 days; format: functional; method in brief: as §6
[30] = system: Rattus norvegicus; assay: Effect on Serum cholesterol levels on Holtzman rats at a dose of 30 (mg/kg)/day after 9 days; format: functional; method in brief: as §6
[31] = system: Rattus norvegicus; assay: Effect on Serum triglceride levels on Holtzman rats at a dose of 10 (mg/kg)/day after 14 days; format: functional; method in brief: as §6
[32] = system: Rattus norvegicus; assay: Effect on Serum triglceride levels on Holtzman rats at a dose of 20 (mg/kg)/day after 14 days; format: functional; method in brief: as §6
[33] = system: Rattus norvegicus; assay: Effect on Serum triglceride levels on Holtzman rats at a dose of 30 (mg/kg)/day after 14 days; format: functional; method in brief: as §6
[34] = system: Mus musculus; assay: In vivo effect on CF1 male mouse on Lipid content after 16 days at a dose of 10 (mg/kg)/day

## CC(=O)c1ccccc1N1C(=O)c2ccccc2C1=O
[1]
  Control: 36%
[2]
  Control: 76%
[3]
  Control: 41%
[4]
  Control: 45%
[5]
  Control: 62%
[6]
  Control: 62%
[7]
  Control: 91%
[8]
  Control: 100%
[9]
  Control: 43%
[10]
  Serum cholesterol (% of control): 43%
[11]
  Control: 74%
[12]
  Control: 29%
[13]
  Control: 68%
[14]
  Control: 56%
[15]
  Control: 56%
[16]
  Control: 61%
[17]
  Control: 131%
[18]
  Control: 56%
[19]
  Control: 27%
[20]
  Control: 106%
[21]
  Control: 94%
[22]
  Control: 100%
[23]
  Control: 53%
[24]
  Control: 49%
[25]
  Control: 55%
[26]
  Control: 81%
[27]
  Control: 41%
[28]
  Control: 54%
[29]
  Control: 66%
[30]
  Control: 76%
[31]
  Control: 76%
[32]
  Control: 61%
[33]
  Control: 75%
[34]
  Control: 84%
